Results on 57 compounds are retold here after ChEMBL document CHEMBL3124841, “Discovery of vinyl sulfones as a novel class of neuroprotective agents toward Parkinson's disease therapy” (J Med Chem, 2014).

The structures appear in SMILES notation.

For assay [1], the target named is T1, Nuclear factor erythroid 2-related factor 2 (Mus musculus) (UniProt Q60795).
T1 sequence (whole entry): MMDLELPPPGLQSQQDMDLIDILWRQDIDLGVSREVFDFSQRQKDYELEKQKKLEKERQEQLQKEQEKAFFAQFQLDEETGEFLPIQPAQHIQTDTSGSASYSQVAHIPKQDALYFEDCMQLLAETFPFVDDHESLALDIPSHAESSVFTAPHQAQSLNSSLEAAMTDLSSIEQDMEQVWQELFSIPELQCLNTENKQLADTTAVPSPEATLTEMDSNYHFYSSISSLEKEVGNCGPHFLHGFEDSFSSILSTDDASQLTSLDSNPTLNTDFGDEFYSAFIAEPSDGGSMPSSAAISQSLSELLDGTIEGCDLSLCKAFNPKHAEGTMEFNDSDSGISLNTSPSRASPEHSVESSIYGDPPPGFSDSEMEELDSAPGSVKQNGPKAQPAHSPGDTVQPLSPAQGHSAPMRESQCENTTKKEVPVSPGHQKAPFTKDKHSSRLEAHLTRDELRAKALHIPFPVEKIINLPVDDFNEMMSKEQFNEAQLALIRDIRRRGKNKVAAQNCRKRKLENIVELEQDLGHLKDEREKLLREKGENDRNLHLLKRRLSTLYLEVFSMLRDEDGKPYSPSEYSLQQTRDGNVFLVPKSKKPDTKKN
Briefly: Induction of Nrf2-dependent HO1 protein level in mouse BV-2 cells at 20 uM after 24 hrs by sandwich ELISA. Type of assay: cell-based. In short, it runs like this: (§1)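 Murine BV-2 microglia in DMEM/10% FBS, 2.0 × 10⁴ cells per well, treated at 20 μM for 24 h in triplicate. Lysates in NP-40 Tris buffer (pH 8.0) diluted tenfold; HO-1 measured by sandwich ELISA with HRP-streptavidin and Amplex Red fluorescence (ex 530/em 590 nm). Expressed as % of 0.04% DMSO vehicle control ± SEM; sulforaphane 5 μM as reference.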
On the technique in general: ELISA stands for enzyme-linked immunosorbent assay.

The target of assay [2] is T1, Nuclear factor erythroid 2-related factor 2 (Mus musculus). The assay can be described thus: Induction of Nrf2-dependent HO1 protein level in mouse BV-2 cells at 20 uM after 24 hrs by sandwich ELISA relative to control. It counts as cell-based. An outline of the steps:
as §1

For the compound `COc1ccc(S(=O)(=O)/C=C/c2ccc(C(F)(F)F)cc2)cc1`, in assay [1], the Activity worked out at 154%. The same compound gave a fold change (FC) in assay [2] of 1.5.

`COc1ccc(S(=O)(=O)/C=C/c2cccc(OC)c2)cc1` returned an Activity in assay [1] of 146%. This compound yielded a fold change (FC) in assay [2] of 1.5. Turning to `COc1ccccc1S(=O)(=O)/C=C/c1ccc(Cl)cc1`, the Activity in assay [1] was determined as 330%. The compound further came in with a fold change (FC) in assay [2] of 3.3. `O=S(=O)(/C=C/c1ccc(C(F)(F)F)cc1)c1ccc(F)cc1` yielded an Activity in assay [1] of 125%. On the same count and under the same terms, with `O=S(=O)(/C=C/c1cccc(F)c1)c1ccc(Cl)cc1` the figure was 105%; with `O=S(=O)(/C=C/c1ccc(F)cc1)c1ccc(Cl)cc1`, 111%.

In turn, `COc1ccc(S(=O)(=O)/C=C/c2ccccc2OC(F)(F)F)cc1` yielded an Activity in assay [1] of 212%. This compound also showed a fold change (FC) in assay [2] of 2.1. The like results for `COc1cccc(S(=O)(=O)/C=C/c2cccc(C(F)(F)F)c2)c1` were, in that order, 204% and 2. In turn, `COc1ccc([S+]([O-])/C=C/c2ccccc2C(F)(F)F)cc1` (stereo not drawn) had an Activity in assay [1] of 134%. `COc1ccccc1S(=O)(=O)/C=C/c1cccc(F)c1`: the Activity in assay [1] stood at 353%. The compound also yielded a fold change (FC) in assay [2] of 3.5. In assay [1], `O=S(=O)(/C=C/c1cccc(Cl)c1)c1ccc(F)cc1` came in with an Activity of 137%.

In assay [1], `O=S(=O)(/C=C/c1ccc(F)cc1)c1ccc(F)cc1` registered an Activity of 141%. `COc1ccc(S(=O)(=O)/C=C/c2cccc(Cl)c2)cc1` showed an Activity in assay [1] of 125%. This compound also returned a fold change (FC) in assay [2] of 1.2. On to `O=S(=O)(/C=C/c1ccccc1C(F)(F)F)c1ccc(F)cc1`, for which the Activity in assay [1] was 248%. Still for that read-out and setting: with `O=S(=O)(/C=C/c1cccc(Cl)c1)c1ccc(Cl)cc1` the figure was 127%; with `O=S(=O)(/C=C/c1ccc(C(F)(F)F)cc1)c1ccc(Cl)cc1`, 140%. `COc1ccc(S(=O)(=O)/C=C/c2ccccc2N)cc1` returned an Activity in assay [1] of 141%. The same compound gave a fold change (FC) in assay [2] of 1.4.

Regarding `COc1ccc(S(=O)(=O)/C=C/c2ccccc2C(F)(F)F)cc1OC`, the Activity in assay [1] was 204%.

In turn, `O=S(=O)(/C=C/c1ccccc1F)c1ccc(Cl)cc1` showed an Activity in assay [1] of 107%. `COc1ccc(S(=O)(=O)/C=C/c2cccc(F)c2)cc1` returned an Activity in assay [1] of 203%. Also, the fold change (FC) in assay [2] is 2. On the same counts, the results for `COc1ccc(S(=O)(=O)/C=C/c2ccc(F)cc2)cc1` are 177% and 1.8. On the same counts, the results for `COc1cccc(S(=O)(=O)/C=C/c2ccc(C(F)(F)F)cc2)c1` are 148% and 1.5. The like results for `COc1ccccc1S(=O)(=O)/C=C/c1ccc(C(F)(F)F)cc1` were, in that order, 357% and 3.6. Compound `O=S(=O)(/C=C/c1ccccc1Cl)c1ccc(F)cc1` yielded an Activity in assay [1] of 225%. In the case of `COc1cccc(S(=O)(=O)/C=C/c2ccccc2Cl)c1`, the Activity in assay [1] amounted to 284%. Also, the fold change (FC) in assay [2] amounted to 2.8. The like results for `COc1ccc(S(=O)(=O)/C=C/c2cccc(C(F)(F)F)c2)cc1` were, in that order, 214% and 2.1. `O=S(=O)(/C=C/c1cccc(C(F)(F)F)c1)c1ccccc1` displayed an Activity in assay [1] of 188%. `COc1ccc(S(=O)(=O)/C=C/c2ccccc2Cl)cc1` returned an Activity in assay [1] of 158%. This compound returned a fold change (FC) in assay [2] of 1.6. `COc1ccc(S(=O)(=O)/C=C/c2cccc(C(F)(F)F)c2)cc1OC` returned an Activity in assay [1] of 153%. Turning to `O=S(=O)(/C=C/c1cccc(F)c1)c1ccc(F)cc1`, the Activity in assay [1] worked out at 177%. In assay [1], `COc1ccccc1S(=O)(=O)/C=C/c1ccccc1F` gave an Activity of 373%. In assay [2], the fold change (FC) amounted to 3.7. The compound `O=S(=O)(/C=C/c1ccccc1C(F)(F)F)c1ccc(Cl)cc1` yielded an Activity in assay [1] of 242%.

In assay [1], `COc1ccc(S(=O)(=O)/C=C/c2ccccc2OC)cc1` returned an Activity of 126%. In assay [2], this compound displayed a fold change (FC) of 1.2. On the same counts, the results for `COc1cccc(S(=O)(=O)/C=C/c2cccc(Cl)c2)c1` are 111% and 1.1. For `O=S(=O)(/C=C/c1ccc(Cl)cc1)c1ccc(Cl)cc1`, the Activity in assay [1] came out at 117%.

`COc1ccc(/C=C/S(=O)(=O)c2ccc(OC)cc2)cc1` returned an Activity in assay [1] of 133%. In addition, the fold change (FC) in assay [2] stood at 1.3.

As to `COc1ccc(S(=O)(=O)/C=C/c2ccccc2C(F)(F)F)cc1`, the Activity in assay [1] came to 258%. In addition, the fold change (FC) in assay [2] came out at 2.6. The like results for `COc1ccccc1S(=O)(=O)/C=C/c1cccc(Cl)c1` were, in that order, 245% and 2.4. On the same counts, the results for `COc1ccccc1S(=O)(=O)/C=C/c1cccc(C(F)(F)F)c1` are 256% and 2.6. With `O=S(=O)(/C=C/c1cccc(C(F)(F)F)c1)c1ccc(F)cc1`, in assay [1], the Activity stood at 158%. In assay [1], `COc1cccc(S(=O)(=O)/C=C/c2ccccc2F)c1` had an Activity of 148%. This compound also showed a fold change (FC) in assay [2] of 1.5. `COc1ccc(S(=O)(=O)/C=C/c2ccc(C(F)(F)F)cc2)cc1OC` yielded an Activity in assay [1] of 119%. Consider `COc1ccccc1S(=O)(=O)/C=C/c1ccccc1C(F)(F)F`, for which, in assay [1], the Activity came to 328%. This compound also returned a fold change (FC) in assay [2] of 3.3. Compound `O=S(=O)(/C=C/c1ccccc1Cl)c1ccc(Cl)cc1` returned an Activity in assay [1] of 169%. In assay [1], `COc1cccc(S(=O)(=O)/C=C/c2cccc(F)c2)c1` showed an Activity of 136%. This compound returned a fold change (FC) in assay [2] of 1.4. In the case of `O=S(=O)(/C=C/c1ccccc1C(F)(F)F)c1ccccc1`, the Activity in assay [1] is 193%. `COc1cccc(S(=O)(=O)/C=C/c2ccc(F)cc2)c1`: in assay [1], the Activity was 160%. In assay [2], this compound returned a fold change (FC) of 1.6. Take `O=S(=O)(/C=C/c1ccc(Cl)cc1)c1ccc(F)cc1`: the Activity in assay [1] is 112%. `COc1cccc(S(=O)(=O)/C=C/c2ccccc2C(F)(F)F)c1` showed an Activity in assay [1] of 251%. The compound also showed a fold change (FC) in assay [2] of 2.5. Compound `O=S(=O)(/C=C/c1ccccc1F)c1ccc(F)cc1` showed an Activity in assay [1] of 241%. The same measure, in the same setting: with `O=S(=O)(/C=C/c1cccc(C(F)(F)F)c1)c1ccc(Cl)cc1` the figure was 111%. In assay [1], `COc1ccc(S(=O)(=O)/C=C/c2ccccc2F)cc1` came in with an Activity of 174%. Also, the fold change (FC) in assay [2] came out at 1.7.

`COc1ccc(S(=O)(=O)/C=C/c2ccc(Cl)cc2)cc1` had an Activity in assay [1] of 169%. The fold change (FC) in assay [2] is 1.7. The compound `COc1ccc(C(=O)/C=C/c2ccccc2C(F)(F)F)cc1` came in with an Activity in assay [1] of 164%. On the same count and under the same terms, the value for `O=S(=O)(/C=C/c1ccc(C(F)(F)F)cc1)c1ccccc1` was 155%. In turn, `COc1cccc(S(=O)(=O)/C=C/c2ccc(Cl)cc2)c1` gave an Activity in assay [1] of 228%. Also, in assay [2], the fold change (FC) was 2.3. On the same counts, the results for `COc1ccccc1S(=O)(=O)/C=C/c1ccc(F)cc1` are 259% and 2.6.
